Assay outcomes deposited in PubChem by The Scripps Research Institute Molecular Screening Center.
Shown are actives, neighbours in structure and some others; about 4.5% of the full set was active somewhere.
CHO parental Ca – counter-screen: ATP calcium response change in parental CHO cells; inhibition, % at 5.6 µM; hit rate 0.63% among 330,000; parental CHO-K1, ATP-induced calcium, Fluo-8 fluorescence; AID 463079;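 active = inhibition above that plate's mean sample inhibition plus 3 SD, cut at about 26% in these data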;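 also: 0% = ATP-challenged DMSO wells and 100% = DMSO wells without ATP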
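Measured by: calcium-sensitive Fluo-8 fluorescence / Test system: CHO parental line / Controls: ATP-challenged DMSO wells low, unchallenged DMSO wells high / Measure: % inhibition / Compound: single nominal dose of 5.6 µM per compound / Replicates: single well per compound, no replicates / Reagent: ATP as calcium-mobilizing challenge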
TAAR1 ag – human TAAR1 agonism; activation, % at 3 µM; hit rate 0.99% among 360,000; CHO RD-HGA16 TAAR1, Fluo-8 calcium fluorescence; vehicle wells 0%, saturating PEA agonist 100%; Q96RJ0;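 active = activation above the mean activation of all test compounds in the run plus 3 SD, cut at about 38% in these data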
Target sequence (Q96RJ0 whole entry, looked up): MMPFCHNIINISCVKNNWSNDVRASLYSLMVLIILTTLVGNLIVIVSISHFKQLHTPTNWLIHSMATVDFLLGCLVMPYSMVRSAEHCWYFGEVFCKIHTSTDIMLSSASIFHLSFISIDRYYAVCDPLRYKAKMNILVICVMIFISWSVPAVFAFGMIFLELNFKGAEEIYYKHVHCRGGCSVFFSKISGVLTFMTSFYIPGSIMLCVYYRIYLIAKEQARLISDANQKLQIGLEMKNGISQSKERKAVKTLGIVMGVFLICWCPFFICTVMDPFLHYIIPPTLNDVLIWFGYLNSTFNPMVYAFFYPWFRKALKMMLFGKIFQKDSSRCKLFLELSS
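Benchmarks: low control DMSO, high control PEA (EC100); System: CHO RD-HGA16 cells carrying human TAAR1 plus Gα16; Detection: Fluo-8 fluorescence, 5 s baseline then 140 s kinetic read; Schedule: 17-24 h plating, Fluo-8 75 min 37 °C, 30 min RT; Read-out basis: % activation from peak over basal fluorescence ratio, DMSO-to-PEA scaled.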
GPR7 antagonist – human neuropeptides B/W receptor 1 antagonism; inhibition, % at 4.4 µM; GPR7-expressing cells, fluorescence antagonist assay; hit rate 1.1% among 290,000; in the data active = inhibition above about 16%, passing the limit was not always enough;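 also: cells stimulated with the agonist NPW; 0% = agonist with vehicle and 100% = vehicle without agonist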
OX1R antag-1 – antagonists of human orexin 1 receptor; CHO/OX1R cells, Fluo-8 calcium fluorescence, orexin A; inhibition, % at 5 µM; hit rate 0.43% among 330,000; AID 434989;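 active = inhibition above its plate's threshold, mean inhibition of all tested compounds on the plate plus 3 SD, cut at about 37% in these data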;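 also: 0% = orexin A challenge wells and 100% = SB-334867-A antagonist wells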
OX1R antag-2 – blocks the human orexin 1 receptor; O43613; hit rate 1.8% among 330,000; OX1R-expressing cells, FRET antagonist read-out; inhibition, % at 6.6 µM; in the data active = inhibition mostly above about 38%, no sharp cut-off; inactive = mostly below about 40%;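 also: 0% = agonist challenge alone and 100% = reference antagonist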
TAAR1 antagonist – human TAAR1 antagonism; CHO RD-HGA16 TAAR1, Fluo-8 calcium fluorescence, antagonist; inhibition, % at 3 µM; hit rate 1.5% among 360,000; AID 624466;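 active = inhibition above a per-plate cutoff, the mean inhibition of test compounds on that plate plus 3 SD, cut at about 49% in these data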;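 also: 0% = DMSO plus EC80 beta-PEA response and 100% = DMSO alone without agonist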
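test system = CHO RD-HGA16 cells bearing hTAAR1 | replication = singlicate | controls = DMSO-only wells and EC80 β-PEA-stimulated wells | reagent = EC80 β-phenethylamine stimulus | read-out basis = percent inhibition of PEA-evoked calcium signal, max/basal emission ratio | schedule = seeding 17-24 h prior, 75-min 37 °C, 30-min RT dye loading | signal = kinetic Fluo-8 calcium fluorescence measurement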
GPR7 antag conf – confirmation of human GPR7 antagonists. shares compounds with GPR7 antagonist. GPR7-expressing cells, calcium fluorescence antagonist mode. inhibition, % at 4.4 µM. hit rate 52% among 2,400. AID 1952; in the data active = inhibition above about 24%;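 also: stimulated with the GPR7 agonist NPW; 0% = agonist plus vehicle and 100% = vehicle alone without agonist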
MCHR1 antag – MCHR1 (human) antagonism in GPR7 counter-screen; inhibition, % at 4.4 µM; hit rate 62% among 2,400; MCHR1-expressing cells, fluorescence antagonist assay; AID 2148; shares compounds with GPR7 antagonist; in the data active = inhibition above about 22%;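 also: 0% = vehicle with agonist and 100% = vehicle without agonist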
Active calls of the source: *; nt = not tested or not shown.

SMILES	CHO parental Ca	TAAR1 ag	GPR7 antagonist	OX1R antag-1	OX1R antag-2	TAAR1 antagonist	GPR7 antag conf	MCHR1 antag
Cc1ccc(C)c(OCCn2cc(C(=O)O)c3ccccc32)c1	-7	3	95*	7	22	13	6	6
CCOC(=O)N1CCOCCOCCN(C(=O)OCC)CCOCC1	-9	16	4	-16	7	-5	nt	nt
CC(C)N(c1ccccc1)c1ccc(NC(=O)COC(=O)CCN2C(=O)c3cccc([N+](=O)[O-])c3C2=O)cc1	6	1	29*	2	7	12	74*	60*
O=S(=O)(NCc1cn2ccsc2n1)c1cccs1	-9	4	27*	-4	13	-6	-13	-4
COc1ccc(NC(=O)N(C)C[C@H]2OCc3cn(nn3)CCCC(=O)N([C@H](C)CO)C[C@@H]2C)cc1	nt	2	nt	nt	nt	7	nt	nt
Cc1ccc(S(=O)(=O)c2ccc([N+](=O)[O-])cn2)cc1	27	2	25	23	28	14	nt	nt
Nc1nc2ccccc2n1CCN1CCCC1	-5	nt	33*	-15	24	nt	-8	2
O=C(COC(=O)c1c2c(nc3ccccc13)CCCCC2)c1ccc(Cl)s1	-22	0	-12	-20	22	7	nt	nt
CCN(CC)c1ccc(/C=N\N2CCN(Cc3ccc(C)cc3)CC2)cc1	-20	5	-10	-19	17	-16	nt	nt
CC[n+]1c(/C=C/N(C)c2ccccc2)n(-c2ccccc2)c2ccc(-c3nc4ccccc4s3)cc21	69*	nt	84*	79*	42*	nt	95*	89*
O=[N+]([O-])c1ccc(O)c(-c2cc(C(F)(F)F)nc(-c3ccccc3)n2)c1	74*	11	44*	21	-26	14	72*	60*
CC(C)CC(NC(=O)OCc1ccccc1)C(=O)NCC(=O)NCC(=O)OCc1ccccc1 (stereo unspecified)	nt	1	nt	nt	nt	-15	nt	nt
CCOC(=O)Cc1csc(NC(=O)COc2ccc(N(C)S(=O)(=O)c3ccc(C)cc3)cc2)n1	-1	10	32*	5	25	17	27*	67*
CCOc1ccc(C2CC(c3ccccc3C)n3ncnc3N2)cc1 (stereo unspecified)	-4	3	37*	-18	26	-9	22	24*
CCOC(=O)CSc1nc2c(sc(=S)n2-c2ccccc2OC)c(=O)n1Cc1ccco1	3	6	20	-21	21	10	nt	nt
Cc1ccccc1NC(=O)Cn1nnc(S(=O)(=O)c2ccc(C(C)(C)C)cc2)c1N	10	29	28*	13	5	24	34*	10
CC1CC1C(=O)OCC(=O)Nc1ccc(S(=O)(=O)N2CCOCC2)cc1 (stereo unspecified)	-13	1	nt	5	4	9	nt	nt
COC(=O)Cn1c2nc3ccccc3nc2c2cccc(C)c21	nt	0	-19	nt	nt	5	nt	nt
COc1ccc(-c2nnn(CC(=O)NCc3ccc4c(c3)OCO4)n2)cc1OC	-18	4	22*	-19	21	10	0	2
CCOC(=O)C(C)Oc1cccc2c(=O)n(CC(=O)NCc3ccccc3)ccc12 (stereo unspecified)	-22	2	22*	-25	2	-17	14	20
CCNc1nc(-c2sc(NC(=O)C(C)(C)C)nc2C)c(-n2cc(-c3ccccc3)nn2)s1	nt	9	nt	nt	nt	75*	nt	nt
c1ccc(CN2CN=C(Nc3nc4ccccc4s3)NC2)cc1	-13	2	-3	-23	6	4	nt	nt
Cc1ccc(C(=O)N/N=C\c2ccc([N+](=O)[O-])o2)cn1	-15	-1	26*	-6	70*	-7	-18	-9
O=C(c1cccc(-c2ccco2)c1)N1CCCC(N2CCN(c3ccc(F)cc3)CC2)C1 (stereo unspecified)	-29	-3	-5	-40	13	-41	nt	nt
COc1ccc(C2C(C(=O)N3CCN(c4ccccn4)CC3)CCC(=O)N2c2cc(OC)c(OC)c(OC)c2)cc1 (stereo unspecified)	-6	0	-4	-9	8	-23	nt	nt
SMILES	CHO parental Ca	TAAR1 ag	GPR7 antagonist	OX1R antag-1	OX1R antag-2	TAAR1 antagonist	GPR7 antag conf	MCHR1 antag
O=S(=O)(Nc1nccs1)c1ccc(NCc2cc(Br)cc(Br)c2O)cc1	-4	12	-11	-10	15	7	nt	nt
COc1ccccc1-c1cc(C(=O)NC2CCN(C)CC2)c2ccc(Cl)c(C)c2n1	7	4	43*	4	3	-7	69*	81*
O=C(NCc1cccnc1)/C(=C/c1ccc(-c2cccc(C(F)(F)F)c2)o1)NC(=O)c1ccccc1	-18	18	-5	-24	15	28	nt	nt
Cc1cc(O)c(C2(O)C(=O)Nc3cc(Br)ccc32)cc1C (stereo unspecified)	-9	6	6	-8	4	7	nt	nt
N#Cc1ccccc1S(=O)(=O)Nc1ccc2c(c1)C(=O)OC2	1	-1	-4	-7	9	-20	nt	nt
Cc1ccccc1NC(=O)c1cccc(C(=O)Nc2ccccc2C)n1	-23	3	33*	-39	6	20	11	37*
Cc1cc(NC(=O)c2ccc(-c3ccccc3F)o2)no1	-9	3	-18	-26	21	-11	nt	nt
COC(=O)c1ccc(/C=N/NC(=O)c2ccc3nc[nH]c3c2)cc1	-8	4	5	-10	12	41	nt	nt
CN(Cc1ccccc1)C1=CC(=[N+]2CCCCC2)CC(C)(C)C1	16	0	40*	14	7	-4	57*	48*
